Source: ChEMBL document CHEMBL5724801, “EUbOPEN Chemogenomics Library - Multiplex” (2024)
“And” between values parts separate entries of the source, which are not always exact repeats. Equal entries are not always repeated.

Tested on: HEK-293T
Test: Multiplex assay against HEK293T
Format: toxicity, cell-based
Conditions: human
Procedure, shortened: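 Per cents of healthy-nucleus cells form the tubulin, mitochondrial-mass and membrane-permeability phenotype values. Live cells were stained at seeding with Hoechst33342, BioTracker Green Microtubule Cytoskeleton Dye, MitoTracker Red and Annexin V Alexa Fluor 680. After compound addition they were imaged on a CQ1 microscope at 37°C and 5% CO2, and CellPathfinder machine-learning gating split them into Hoechst high-intensity objects or normal cells, normal cells into healthy, pyknosed or fragmented nuclei, and pyknosed cells into mitotic or apoptotic.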

[1] = 12 h, 1 µM, compound concentration 1 uM
[2] = 12 h, 10 µM, compound concentration 10 uM
[3] = 24 h, 1 µM, compound concentration 1 uM
[4] = 24 h, 10 µM, compound concentration 10 uM
[5] = 48 h, 1 µM, compound concentration 1 uM
[6] = 48 h, 10 µM, compound concentration 10 uM

Cc1noc(-c2ccc(-c3ccc(CC(=O)O)cc3)cc2)c1NC(=O)O[C@H](C)c1ccccc1Cl
Population Apoptotic (%) [1]: 29% and 59%
Population Fragmented Nuclei (%) [1]: 7% and 4%
Population Healthy Nuclei (%) [1]: 79% and 77%
Population Hoechst High Intensity Objects (%) [1]: 5% and 11%
Population Membrane Permeable-Phenotype (%) [1]: 0%
Population Mitochondria Different-Phenotype (%) [1]: 38% and 69%
Population Mitotic Cells (%) [1]: 70% and 40%
Population Normal (%) [1]: 94% and 88%
Population Pyknosed Nuclei (%) [1]: 13% and 17%
Population Tubulin-Different-Phenotype (%) [1]: 29% and 28%
Total Cell Count [1]: 403 and 296
Population Apoptotic (%) [2]: 51% and 41%
Population Fragmented Nuclei (%) [2]: 11% and 8%
Population Healthy Nuclei (%) [2]: 68% and 72%
Population Hoechst High Intensity Objects (%) [2]: 7% and 14%
Population Membrane Permeable-Phenotype (%) [2]: 0%
Population Mitochondria Different-Phenotype (%) [2]: 72% and 69%
Population Mitotic Cells (%) [2]: 48% and 58%
Population Normal (%) [2]: 92% and 85%
Population Pyknosed Nuclei (%) [2]: 20% and 18%
Population Tubulin-Different-Phenotype (%) [2]: 65% and 34%
Total Cell Count [2]: 295 and 341
Population Apoptotic (%) [3]: 22% and 40%
Population Fragmented Nuclei (%) [3]: 10% and 9%
Population Healthy Nuclei (%) [3]: 79% and 80%
Population Hoechst High Intensity Objects (%) [3]: 5% and 7%
Population Membrane Permeable-Phenotype (%) [3]: 0%
Population Mitochondria Different-Phenotype (%) [3]: 23% and 42%
Population Mitotic Cells (%) [3]: 77% and 60%
Population Normal (%) [3]: 94% and 92%
Population Pyknosed Nuclei (%) [3]: 9%
Population Tubulin-Different-Phenotype (%) [3]: 17% and 20%
Total Cell Count [3]: 570 and 378
Population Apoptotic (%) [4]: 39% and 32%
Population Fragmented Nuclei (%) [4]: 7% and 9%
Population Healthy Nuclei (%) [4]: 76% and 75%
Population Hoechst High Intensity Objects (%) [4]: 8% and 16%
Population Membrane Permeable-Phenotype (%) [4]: 1% and 0%
Population Mitochondria Different-Phenotype (%) [4]: 58% and 53%
Population Mitotic Cells (%) [4]: 60% and 68%
Population Normal (%) [4]: 91% and 83%
Population Pyknosed Nuclei (%) [4]: 16% and 15%
Population Tubulin-Different-Phenotype (%) [4]: 47% and 38%
Total Cell Count [4]: 352 and 390
Population Apoptotic (%) [5]: 17% and 35%
Population Fragmented Nuclei (%) [5]: 11% and 12%
Population Healthy Nuclei (%) [5]: 82% and 76%
Population Hoechst High Intensity Objects (%) [5]: 4%
Population Membrane Permeable-Phenotype (%) [5]: 1% and 0%
Population Mitochondria Different-Phenotype (%) [5]: 20% and 34%
Population Mitotic Cells (%) [5]: 82% and 64%
Population Normal (%) [5]: 95%
Population Pyknosed Nuclei (%) [5]: 5% and 10%
Population Tubulin-Different-Phenotype (%) [5]: 14% and 21%
Total Cell Count [5]: 930 and 494
Population Apoptotic (%) [6]: 38% and 46%
Population Fragmented Nuclei (%) [6]: 10% and 13%
Population Healthy Nuclei (%) [6]: 79% and 74%
Population Hoechst High Intensity Objects (%) [6]: 6% and 10%
Population Membrane Permeable-Phenotype (%) [6]: 0% and 1%
Population Mitochondria Different-Phenotype (%) [6]: 40% and 35%
Population Mitotic Cells (%) [6]: 61% and 53%
Population Normal (%) [6]: 93% and 89%
Population Pyknosed Nuclei (%) [6]: 10% and 11%
Population Tubulin-Different-Phenotype (%) [6]: 33% and 25%
Total Cell Count [6]: 445 and 508

C[C@@H]1CC(=O)Nc2cccc(-c3ccc4c(c3)c(-c3cnn(C)c3)nn4C)c2N1
Population Apoptotic (%) [1]: 36% and 60%
Population Fragmented Nuclei (%) [1]: 7% and 5%
Population Healthy Nuclei (%) [1]: 76% and 77%
Population Hoechst High Intensity Objects (%) [1]: 7%
Population Membrane Permeable-Phenotype (%) [1]: 0%
Population Mitochondria Different-Phenotype (%) [1]: 51% and 65%
Population Mitotic Cells (%) [1]: 63% and 39%
Population Normal (%) [1]: 92%
Population Pyknosed Nuclei (%) [1]: 16%
Population Tubulin-Different-Phenotype (%) [1]: 39% and 26%
Total Cell Count [1]: 305 and 349
Population Apoptotic (%) [2]: 49% and 38%
Population Fragmented Nuclei (%) [2]: 8% and 5%
Population Healthy Nuclei (%) [2]: 74% and 77%
Population Hoechst High Intensity Objects (%) [2]: 5% and 12%
Population Membrane Permeable-Phenotype (%) [2]: 0%
Population Mitochondria Different-Phenotype (%) [2]: 72% and 86%
Population Mitotic Cells (%) [2]: 50% and 62%
Population Normal (%) [2]: 94% and 87%
Population Pyknosed Nuclei (%) [2]: 17% and 16%
Population Tubulin-Different-Phenotype (%) [2]: 62% and 56%
Total Cell Count [2]: 384 and 345
Population Apoptotic (%) [3]: 38% and 50%
Population Fragmented Nuclei (%) [3]: 10% and 8%
Population Healthy Nuclei (%) [3]: 74% and 79%
Population Hoechst High Intensity Objects (%) [3]: 7% and 6%
Population Membrane Permeable-Phenotype (%) [3]: 0%
Population Mitochondria Different-Phenotype (%) [3]: 37% and 48%
Population Mitotic Cells (%) [3]: 61% and 50%
Population Normal (%) [3]: 92% and 93%
Population Pyknosed Nuclei (%) [3]: 14% and 11%
Population Tubulin-Different-Phenotype (%) [3]: 20% and 16%
Total Cell Count [3]: 395 and 422
Population Apoptotic (%) [4]: 43% and 57%
Population Fragmented Nuclei (%) [4]: 9% and 8%
Population Healthy Nuclei (%) [4]: 76% and 72%
Population Hoechst High Intensity Objects (%) [4]: 2% and 5%
Population Membrane Permeable-Phenotype (%) [4]: 0%
Population Mitochondria Different-Phenotype (%) [4]: 62% and 68%
Population Mitotic Cells (%) [4]: 56% and 42%
Population Normal (%) [4]: 97% and 94%
Population Pyknosed Nuclei (%) [4]: 13% and 19%
Population Tubulin-Different-Phenotype (%) [4]: 37% and 28%
Total Cell Count [4]: 472 and 381
Population Apoptotic (%) [5]: 33% and 30%
Population Fragmented Nuclei (%) [5]: 11% and 9%
Population Healthy Nuclei (%) [5]: 80% and 81%
Population Hoechst High Intensity Objects (%) [5]: 1% and 2%
Population Membrane Permeable-Phenotype (%) [5]: 0%
Population Mitochondria Different-Phenotype (%) [5]: 23% and 30%
Population Mitotic Cells (%) [5]: 66% and 69%
Population Normal (%) [5]: 98% and 97%
Population Pyknosed Nuclei (%) [5]: 7% and 9%
Population Tubulin-Different-Phenotype (%) [5]: 13%
Total Cell Count [5]: 627 and 593
Population Apoptotic (%) [6]: 43% and 42%
Population Fragmented Nuclei (%) [6]: 13% and 12%
Population Healthy Nuclei (%) [6]: 80% and 78%
Population Hoechst High Intensity Objects (%) [6]: 4% and 2%
Population Membrane Permeable-Phenotype (%) [6]: 0%
Population Mitochondria Different-Phenotype (%) [6]: 44% and 53%
Population Mitotic Cells (%) [6]: 56% and 57%
Population Normal (%) [6]: 95% and 97%
Population Pyknosed Nuclei (%) [6]: 6% and 9%
Population Tubulin-Different-Phenotype (%) [6]: 16% and 20%
Total Cell Count [6]: 636 and 521
